From ChEMBL document CHEMBL5696442, “Discovery of type II inhibitors of TGFβ-activated kinase 1 (TAK1) and mitogen-activated protein kinase kinase kinase kinase 2 (MAP4K2)” (J Med Chem, 2015)

Experiments:
[1] = molecular target: Mitogen-activated protein kinase kinase kinase 1 (Homo sapiens) (UniProt Q13233); assay: Inhibition of MAP3K1 Lys2 labeling site in human Huh-7 cells at 1 uM by KiNativ Profiling analysis relative to control; format: cell-based
[2] = molecular target: Epidermal growth factor receptor (Homo sapiens) (UniProt P00533); assay: Inhibition of EGFR Lys1 labeling site harbouring GLWIPEGEKVKIPVAIKELR in human Huh-7 cells at 1 uM by KiNativ Profiling analysis relative to control; format: cell-based
Sequence of Epidermal growth factor receptor (Homo sapiens) (P00533 whole entry): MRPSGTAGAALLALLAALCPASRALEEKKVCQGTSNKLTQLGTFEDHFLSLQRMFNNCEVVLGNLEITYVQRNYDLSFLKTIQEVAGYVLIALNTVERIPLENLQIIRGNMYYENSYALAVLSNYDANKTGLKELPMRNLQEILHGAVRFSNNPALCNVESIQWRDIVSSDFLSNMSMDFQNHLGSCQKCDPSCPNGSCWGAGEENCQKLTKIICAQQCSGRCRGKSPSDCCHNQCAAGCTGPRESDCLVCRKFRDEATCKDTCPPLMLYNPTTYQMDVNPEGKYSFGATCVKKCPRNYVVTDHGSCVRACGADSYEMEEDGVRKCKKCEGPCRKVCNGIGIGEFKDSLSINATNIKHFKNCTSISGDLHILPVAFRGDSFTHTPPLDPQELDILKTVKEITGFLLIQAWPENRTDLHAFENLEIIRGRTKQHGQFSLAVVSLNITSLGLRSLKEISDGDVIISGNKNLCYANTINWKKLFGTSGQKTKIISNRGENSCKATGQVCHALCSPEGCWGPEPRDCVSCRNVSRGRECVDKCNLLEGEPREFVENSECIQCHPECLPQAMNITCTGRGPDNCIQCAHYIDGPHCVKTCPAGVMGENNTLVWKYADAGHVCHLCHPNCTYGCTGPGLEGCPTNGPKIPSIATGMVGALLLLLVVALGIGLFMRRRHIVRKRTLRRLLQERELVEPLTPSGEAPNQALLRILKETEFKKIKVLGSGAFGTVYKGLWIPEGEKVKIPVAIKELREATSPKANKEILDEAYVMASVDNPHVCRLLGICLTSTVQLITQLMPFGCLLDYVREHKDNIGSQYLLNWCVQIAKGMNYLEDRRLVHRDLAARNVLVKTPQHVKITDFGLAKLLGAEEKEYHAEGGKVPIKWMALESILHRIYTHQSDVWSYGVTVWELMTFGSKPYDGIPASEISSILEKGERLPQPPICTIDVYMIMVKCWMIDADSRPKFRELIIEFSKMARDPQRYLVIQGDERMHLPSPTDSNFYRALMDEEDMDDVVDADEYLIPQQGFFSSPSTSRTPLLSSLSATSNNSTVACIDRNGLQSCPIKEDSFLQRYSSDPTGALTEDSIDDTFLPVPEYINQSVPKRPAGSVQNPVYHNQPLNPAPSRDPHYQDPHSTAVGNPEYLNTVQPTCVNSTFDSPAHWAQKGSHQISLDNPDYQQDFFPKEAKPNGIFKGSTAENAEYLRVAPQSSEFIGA

[3] = Inhibition of KHS1 Lys1 labeling site in human Huh-7 cell lysate at 1 uM by KiNativ Profiling analysis relative to control; conditions: condition cancer
[4] = molecular target: T1, Mitogen-activated protein kinase kinase kinase 2 (Homo sapiens) (UniProt Q9Y2U5); assay: Inhibition of MAP3K2 Lys1 labeling site in human Huh-7 cell lysate at 1 uM by KiNativ Profiling analysis relative to control; format: subcellular
T1 sequence (whole entry): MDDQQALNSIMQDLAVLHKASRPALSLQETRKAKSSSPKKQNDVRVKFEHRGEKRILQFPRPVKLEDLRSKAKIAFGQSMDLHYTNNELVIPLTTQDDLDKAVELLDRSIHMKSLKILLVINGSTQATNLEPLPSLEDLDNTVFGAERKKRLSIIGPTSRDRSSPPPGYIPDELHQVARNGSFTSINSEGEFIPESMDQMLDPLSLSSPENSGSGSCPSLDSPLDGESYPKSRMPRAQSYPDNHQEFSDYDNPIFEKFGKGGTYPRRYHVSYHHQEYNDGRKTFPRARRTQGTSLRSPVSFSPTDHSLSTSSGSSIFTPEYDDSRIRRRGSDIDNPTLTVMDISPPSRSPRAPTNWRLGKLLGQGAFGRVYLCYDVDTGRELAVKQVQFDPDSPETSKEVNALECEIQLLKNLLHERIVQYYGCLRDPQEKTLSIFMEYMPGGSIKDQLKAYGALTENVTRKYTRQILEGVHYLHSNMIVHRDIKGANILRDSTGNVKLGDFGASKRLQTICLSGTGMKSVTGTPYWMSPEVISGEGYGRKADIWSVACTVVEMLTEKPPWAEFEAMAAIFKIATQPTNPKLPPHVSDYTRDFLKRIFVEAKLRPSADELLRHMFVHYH

[5] = molecular target: Ephrin type-A receptor 8 (Homo sapiens) (UniProt P29322); assay: Inhibition of EPHA8 (unknown origin) at 1 uM by Ambit Kinomescan binding assay relative to control; values are per cent of control
Sequence of Ephrin type-A receptor 8 (Homo sapiens) (P29322 whole entry): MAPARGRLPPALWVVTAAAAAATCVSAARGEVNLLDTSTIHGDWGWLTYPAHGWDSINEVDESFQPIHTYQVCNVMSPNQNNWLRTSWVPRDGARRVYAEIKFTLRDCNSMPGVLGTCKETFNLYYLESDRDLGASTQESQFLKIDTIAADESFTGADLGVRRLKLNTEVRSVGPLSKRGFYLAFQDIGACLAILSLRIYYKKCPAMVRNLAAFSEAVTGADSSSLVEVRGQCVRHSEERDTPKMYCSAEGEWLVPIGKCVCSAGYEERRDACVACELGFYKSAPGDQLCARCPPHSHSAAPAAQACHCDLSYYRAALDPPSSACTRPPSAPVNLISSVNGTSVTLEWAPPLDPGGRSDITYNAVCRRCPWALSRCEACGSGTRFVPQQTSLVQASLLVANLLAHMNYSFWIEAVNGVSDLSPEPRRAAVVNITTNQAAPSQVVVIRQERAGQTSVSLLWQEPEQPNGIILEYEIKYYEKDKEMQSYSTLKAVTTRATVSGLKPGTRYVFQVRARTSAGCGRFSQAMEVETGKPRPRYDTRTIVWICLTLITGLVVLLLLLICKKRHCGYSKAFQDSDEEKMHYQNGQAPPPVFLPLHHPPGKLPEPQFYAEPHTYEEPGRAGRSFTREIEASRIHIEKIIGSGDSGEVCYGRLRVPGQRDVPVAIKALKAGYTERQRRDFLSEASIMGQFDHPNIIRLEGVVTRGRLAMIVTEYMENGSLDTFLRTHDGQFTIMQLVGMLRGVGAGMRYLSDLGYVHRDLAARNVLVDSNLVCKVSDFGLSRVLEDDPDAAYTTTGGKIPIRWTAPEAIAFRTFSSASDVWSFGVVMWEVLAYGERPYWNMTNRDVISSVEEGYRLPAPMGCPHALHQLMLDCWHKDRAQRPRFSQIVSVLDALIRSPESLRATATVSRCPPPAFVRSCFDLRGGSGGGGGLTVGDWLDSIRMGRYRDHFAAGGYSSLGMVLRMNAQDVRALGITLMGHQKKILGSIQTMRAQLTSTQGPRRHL

[6] = molecular target: T2, Serine/threonine-protein kinase ULK1 (Homo sapiens) (UniProt O75385); assay: Inhibition of ULK1 (unknown origin) at 1 uM by Ambit Kinomescan binding assay relative to control
T2 sequence (whole entry): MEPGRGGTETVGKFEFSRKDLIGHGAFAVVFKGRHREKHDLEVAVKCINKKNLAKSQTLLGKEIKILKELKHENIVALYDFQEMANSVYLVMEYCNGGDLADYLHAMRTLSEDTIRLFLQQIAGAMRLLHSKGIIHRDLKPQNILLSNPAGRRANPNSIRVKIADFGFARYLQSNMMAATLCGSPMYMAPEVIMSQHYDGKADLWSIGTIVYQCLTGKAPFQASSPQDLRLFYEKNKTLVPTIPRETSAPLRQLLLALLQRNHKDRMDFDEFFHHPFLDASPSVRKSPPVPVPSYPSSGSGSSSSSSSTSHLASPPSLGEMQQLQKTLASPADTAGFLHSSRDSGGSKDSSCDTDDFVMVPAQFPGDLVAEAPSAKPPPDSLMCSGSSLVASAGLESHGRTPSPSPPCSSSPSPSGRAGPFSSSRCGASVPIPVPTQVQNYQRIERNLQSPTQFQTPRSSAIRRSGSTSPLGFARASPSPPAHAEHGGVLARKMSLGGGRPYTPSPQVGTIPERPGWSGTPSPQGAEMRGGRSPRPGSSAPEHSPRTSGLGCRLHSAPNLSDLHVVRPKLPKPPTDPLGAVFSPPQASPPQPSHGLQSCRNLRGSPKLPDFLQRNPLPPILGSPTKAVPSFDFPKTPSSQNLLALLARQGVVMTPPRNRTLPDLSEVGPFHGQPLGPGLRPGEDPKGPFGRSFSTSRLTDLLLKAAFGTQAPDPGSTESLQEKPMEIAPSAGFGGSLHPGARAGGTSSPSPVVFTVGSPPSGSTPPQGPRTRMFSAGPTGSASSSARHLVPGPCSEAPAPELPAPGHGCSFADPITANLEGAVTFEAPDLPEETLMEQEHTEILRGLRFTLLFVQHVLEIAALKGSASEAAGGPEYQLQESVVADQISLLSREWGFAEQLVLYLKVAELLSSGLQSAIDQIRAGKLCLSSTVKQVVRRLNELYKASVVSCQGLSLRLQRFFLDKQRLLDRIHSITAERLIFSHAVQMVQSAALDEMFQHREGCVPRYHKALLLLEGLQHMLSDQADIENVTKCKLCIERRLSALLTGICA

[7] = molecular target: T3, Acylglycerol kinase, mitochondrial (Homo sapiens) (UniProt Q53H12); assay: Inhibition of AGK ATP labeling site in human A-375 cells at 0.05 uM by KiNativ Profiling analysis relative to control; format: cell-based
T3 sequence (whole entry): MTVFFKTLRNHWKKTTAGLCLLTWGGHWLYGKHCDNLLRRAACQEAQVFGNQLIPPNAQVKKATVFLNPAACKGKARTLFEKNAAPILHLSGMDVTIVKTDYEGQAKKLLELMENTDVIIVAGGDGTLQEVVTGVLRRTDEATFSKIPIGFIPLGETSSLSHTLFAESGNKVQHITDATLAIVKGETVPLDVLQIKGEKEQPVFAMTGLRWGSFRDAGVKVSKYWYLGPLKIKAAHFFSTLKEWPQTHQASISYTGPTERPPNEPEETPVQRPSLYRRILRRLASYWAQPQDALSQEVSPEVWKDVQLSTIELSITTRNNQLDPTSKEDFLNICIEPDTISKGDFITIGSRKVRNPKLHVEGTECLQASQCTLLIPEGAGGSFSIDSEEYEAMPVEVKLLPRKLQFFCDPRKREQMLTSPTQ

[8] = molecular target: c-Jun N-terminal kinase, JNK (Homo sapiens) (UniProt P45983+P53779+P45984); assay: Inhibition of JNK1/2/3 K2 labeling site in human Huh-7 cells at 1 uM by KiNativ Profiling analysis relative to control; format: cell-based
[9] = Inhibition of KHS1 Lys1 labeling site in human A-375 cells at 5 uM by KiNativ Profiling analysis relative to control; conditions: condition cancer
[10] = Cmax in Swiss albino mouse at 1 mg/kg, iv measured upto 24 hrs by LC/MS/MS analysis; format: ADME, organism-based; conditions: in vivo
Summary of the method: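 Male Swiss albino mice. […] Blood was taken into K2EDTA from three mice per time point, from 0 to 24 h. Plasma was precipitated with acetonitrile and analysed by LC/MS/MS (LLOQ 1.138 ng/mL).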

[11] = molecular target: Mitogen-activated protein kinase 7 (Homo sapiens) (UniProt Q13164); assay: Inhibition of Erk5 K2 labeling site in human Huh-7 cells at 1 uM by KiNativ Profiling analysis relative to control; format: cell-based
Sequence of Mitogen-activated protein kinase 7 (Homo sapiens) (Q13164 2-816 limits assumed): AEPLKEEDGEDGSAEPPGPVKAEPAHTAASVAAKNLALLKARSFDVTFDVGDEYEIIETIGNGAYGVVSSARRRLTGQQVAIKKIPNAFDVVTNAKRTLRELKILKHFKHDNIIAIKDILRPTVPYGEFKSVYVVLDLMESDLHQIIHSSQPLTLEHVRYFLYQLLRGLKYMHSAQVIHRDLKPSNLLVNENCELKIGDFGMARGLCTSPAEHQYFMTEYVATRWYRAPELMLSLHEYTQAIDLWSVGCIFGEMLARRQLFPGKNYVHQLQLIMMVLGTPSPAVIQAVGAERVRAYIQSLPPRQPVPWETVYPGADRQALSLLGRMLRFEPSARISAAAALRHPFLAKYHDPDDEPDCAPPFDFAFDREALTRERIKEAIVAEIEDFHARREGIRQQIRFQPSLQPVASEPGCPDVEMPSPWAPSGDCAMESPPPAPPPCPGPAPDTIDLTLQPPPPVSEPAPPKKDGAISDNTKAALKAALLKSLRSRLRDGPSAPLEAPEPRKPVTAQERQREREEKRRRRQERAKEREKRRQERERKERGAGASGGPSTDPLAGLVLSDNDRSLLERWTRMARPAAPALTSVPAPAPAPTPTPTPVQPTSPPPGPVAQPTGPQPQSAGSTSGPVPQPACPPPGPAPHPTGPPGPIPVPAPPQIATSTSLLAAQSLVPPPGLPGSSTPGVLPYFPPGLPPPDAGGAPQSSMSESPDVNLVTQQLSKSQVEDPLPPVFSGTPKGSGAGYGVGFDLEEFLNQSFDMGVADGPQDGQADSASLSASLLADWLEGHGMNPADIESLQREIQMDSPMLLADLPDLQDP

Sequence of Mitogen-activated protein kinase kinase kinase 1 (Homo sapiens) (Q13233 whole entry): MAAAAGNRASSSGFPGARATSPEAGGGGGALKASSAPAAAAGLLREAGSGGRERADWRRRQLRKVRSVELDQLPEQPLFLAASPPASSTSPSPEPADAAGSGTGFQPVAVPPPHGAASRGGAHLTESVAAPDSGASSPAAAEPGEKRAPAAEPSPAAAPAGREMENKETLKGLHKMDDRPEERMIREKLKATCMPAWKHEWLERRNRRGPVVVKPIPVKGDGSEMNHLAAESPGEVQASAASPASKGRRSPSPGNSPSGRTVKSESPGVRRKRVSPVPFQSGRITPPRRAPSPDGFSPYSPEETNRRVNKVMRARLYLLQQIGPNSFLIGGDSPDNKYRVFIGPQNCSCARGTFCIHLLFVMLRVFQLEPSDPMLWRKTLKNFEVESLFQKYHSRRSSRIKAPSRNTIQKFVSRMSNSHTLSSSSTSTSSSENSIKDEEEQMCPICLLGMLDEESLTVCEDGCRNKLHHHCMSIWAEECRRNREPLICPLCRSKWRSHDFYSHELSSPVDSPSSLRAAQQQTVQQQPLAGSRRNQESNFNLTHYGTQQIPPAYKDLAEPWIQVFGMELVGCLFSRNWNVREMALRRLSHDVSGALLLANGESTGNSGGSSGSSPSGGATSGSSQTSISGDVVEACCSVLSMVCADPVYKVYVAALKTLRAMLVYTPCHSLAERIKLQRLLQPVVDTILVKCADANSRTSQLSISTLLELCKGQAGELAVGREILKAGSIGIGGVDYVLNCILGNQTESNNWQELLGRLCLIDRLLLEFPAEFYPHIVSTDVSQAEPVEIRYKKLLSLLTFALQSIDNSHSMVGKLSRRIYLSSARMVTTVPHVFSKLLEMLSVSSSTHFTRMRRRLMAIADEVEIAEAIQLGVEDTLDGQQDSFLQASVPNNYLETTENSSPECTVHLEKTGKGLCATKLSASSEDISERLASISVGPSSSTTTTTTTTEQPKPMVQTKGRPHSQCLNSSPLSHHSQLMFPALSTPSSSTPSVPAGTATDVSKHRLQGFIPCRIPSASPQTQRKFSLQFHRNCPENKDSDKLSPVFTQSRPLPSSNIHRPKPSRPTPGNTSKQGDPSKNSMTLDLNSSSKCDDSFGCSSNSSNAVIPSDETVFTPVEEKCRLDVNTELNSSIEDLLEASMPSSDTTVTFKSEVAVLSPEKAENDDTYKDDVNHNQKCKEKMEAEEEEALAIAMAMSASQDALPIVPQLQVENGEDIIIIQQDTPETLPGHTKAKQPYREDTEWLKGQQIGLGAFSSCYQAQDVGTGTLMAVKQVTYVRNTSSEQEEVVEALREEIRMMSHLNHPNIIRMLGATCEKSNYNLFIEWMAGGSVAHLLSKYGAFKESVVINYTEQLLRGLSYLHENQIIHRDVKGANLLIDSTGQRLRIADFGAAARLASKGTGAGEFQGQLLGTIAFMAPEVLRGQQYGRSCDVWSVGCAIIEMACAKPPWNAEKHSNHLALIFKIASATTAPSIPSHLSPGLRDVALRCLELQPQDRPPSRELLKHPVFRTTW

For `CNc1cc(Oc2cc(C(=O)Nc3cc(N4CCN(C)CC4)cc(C(F)(F)F)c3)ccc2C)ncn1`, the inhibition [1] was 27%, the inhibition [2] was -5.2% and the inhibition at 1 µM [3] was -10.2%. For the same molecule, the inhibition [4] was 11%.
With `CCN1CCN(Cc2ccc(NC(=O)c3ccc(C)c(/C=C/c4cnc5[nH]ccc5c4OC)c3)cc2C(F)(F)F)CC1` the residual activity [5] was 0.35%, the inhibition [6] was 68% and the inhibition [7] was 16.8%.
For `CCN1CCN(Cc2ccc(NC(=O)c3ccc(C)c(Oc4ccnc5[nH]ccc45)c3)cc2C(F)(F)F)CC1`, the inhibition [8] was 29.4%, the inhibition at 5 µM [9] was 61.3% and the Cmax [10] was 396 ng/mL. For the same molecule, the inhibition [11] was 14.6%.
